The values that follow come from ChEMBL document CHEMBL1146076, “Identification of potent and selective inhibitors of PDGF receptor autophosphorylation” (J Med Chem, 2006).

Some results are limits rather than exact numbers.

Experiment [1] has as its target Mast/stem cell growth factor receptor Kit (Homo sapiens, UniProt P10721). In words: Inhibition of c-kit receptor phosphorylation in M07e cell. In kind it is functional, cell-based. Summed up: (§1)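 Cell-based ELISA on intact cells: PDGFR-α in G292 cells, c-kit in M07e cells, both quiesced in 0.1% FBS medium. Serial compound concentrations were added for 1 h at 37 °C, then 50 ng/mL PDGF-AA (G292) or SCF (M07e) was added. Lysates were captured on anti-phosphotyrosine (PY-20) plates overnight at 4 °C. Detection used anti-PDGFR-α or anti-c-kit plus HRP, read at A450. IC50 is the mean of two tests.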

Experiment [2] has as its target Platelet-derived growth factor receptor alpha (Homo sapiens, UniProt P16234). The experiment is described as follows: Inhibition of PDGFR alpha phosphorylation in G292 cell. In kind it is functional, cell-based. Summed up: as §1

Platelet-derived growth factor receptor alpha, sequence (P16234 whole entry): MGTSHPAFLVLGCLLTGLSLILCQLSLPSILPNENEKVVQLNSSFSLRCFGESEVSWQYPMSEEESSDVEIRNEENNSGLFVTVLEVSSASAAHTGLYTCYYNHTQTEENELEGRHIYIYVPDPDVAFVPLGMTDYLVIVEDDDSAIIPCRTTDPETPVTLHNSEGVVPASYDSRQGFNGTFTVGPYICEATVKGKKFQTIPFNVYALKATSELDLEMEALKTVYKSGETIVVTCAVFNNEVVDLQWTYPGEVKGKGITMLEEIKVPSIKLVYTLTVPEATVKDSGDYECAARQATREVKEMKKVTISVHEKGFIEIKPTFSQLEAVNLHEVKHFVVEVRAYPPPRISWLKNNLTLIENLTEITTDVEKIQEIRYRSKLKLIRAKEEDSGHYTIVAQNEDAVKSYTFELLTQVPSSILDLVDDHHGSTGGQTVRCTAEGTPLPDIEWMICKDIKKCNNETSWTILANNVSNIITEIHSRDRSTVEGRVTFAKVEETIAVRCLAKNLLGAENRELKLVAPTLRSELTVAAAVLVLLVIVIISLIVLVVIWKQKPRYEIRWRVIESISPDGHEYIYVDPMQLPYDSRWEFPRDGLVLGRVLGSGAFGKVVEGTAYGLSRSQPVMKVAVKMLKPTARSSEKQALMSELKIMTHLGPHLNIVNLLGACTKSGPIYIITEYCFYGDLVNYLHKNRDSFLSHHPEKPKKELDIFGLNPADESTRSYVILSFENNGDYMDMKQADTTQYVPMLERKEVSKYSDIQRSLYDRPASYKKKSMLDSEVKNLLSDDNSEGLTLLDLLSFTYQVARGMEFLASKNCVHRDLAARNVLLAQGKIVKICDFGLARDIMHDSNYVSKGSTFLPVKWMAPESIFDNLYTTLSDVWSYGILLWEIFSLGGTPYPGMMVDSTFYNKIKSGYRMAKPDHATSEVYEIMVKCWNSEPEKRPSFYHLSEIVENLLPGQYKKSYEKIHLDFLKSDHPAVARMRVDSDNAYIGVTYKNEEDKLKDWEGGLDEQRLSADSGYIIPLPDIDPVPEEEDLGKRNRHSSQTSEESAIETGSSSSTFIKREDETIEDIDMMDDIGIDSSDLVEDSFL
Mast/stem cell growth factor receptor Kit, sequence (P10721 whole entry): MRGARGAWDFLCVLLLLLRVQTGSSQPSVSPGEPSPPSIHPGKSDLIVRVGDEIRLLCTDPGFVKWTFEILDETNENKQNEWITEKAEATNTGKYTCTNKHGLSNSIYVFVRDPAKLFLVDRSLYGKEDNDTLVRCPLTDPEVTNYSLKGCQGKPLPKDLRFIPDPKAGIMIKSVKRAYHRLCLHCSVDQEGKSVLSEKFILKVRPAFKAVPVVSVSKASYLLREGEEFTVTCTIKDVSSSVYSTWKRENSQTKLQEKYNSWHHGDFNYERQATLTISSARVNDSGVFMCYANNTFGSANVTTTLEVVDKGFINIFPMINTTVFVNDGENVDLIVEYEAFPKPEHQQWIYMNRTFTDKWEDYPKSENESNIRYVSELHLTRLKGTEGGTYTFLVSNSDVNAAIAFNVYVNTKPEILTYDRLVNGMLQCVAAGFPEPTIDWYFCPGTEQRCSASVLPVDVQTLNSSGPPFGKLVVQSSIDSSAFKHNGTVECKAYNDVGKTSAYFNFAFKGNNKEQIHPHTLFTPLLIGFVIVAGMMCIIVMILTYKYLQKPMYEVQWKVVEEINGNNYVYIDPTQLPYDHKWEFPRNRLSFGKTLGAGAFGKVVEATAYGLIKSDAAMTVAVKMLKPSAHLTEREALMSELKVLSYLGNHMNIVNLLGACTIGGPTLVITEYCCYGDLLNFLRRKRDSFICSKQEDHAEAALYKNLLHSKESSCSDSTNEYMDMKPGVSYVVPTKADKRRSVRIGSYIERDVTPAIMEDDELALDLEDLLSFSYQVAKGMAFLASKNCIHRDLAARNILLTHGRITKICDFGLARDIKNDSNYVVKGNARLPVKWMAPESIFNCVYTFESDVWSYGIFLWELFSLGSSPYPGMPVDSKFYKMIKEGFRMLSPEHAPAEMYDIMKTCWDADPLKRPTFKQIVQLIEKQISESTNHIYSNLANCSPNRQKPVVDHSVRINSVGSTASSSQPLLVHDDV

As for `COc1cc2ncnc(Oc3ccc(NC(=S)NCc4ccccc4)cc3)c2cc1OC`, the figures for the IC50 in experiment [1] and in experiment [2] were 303 nM and 46 nM, respectively.

In the case of `COc1cc2nccc(Oc3ccc(NC(=O)Oc4ccccc4)cc3)c2cc1OC`, the IC50 (usually the midpoint of a concentration-inhibition curve) in experiment [2] was found to be 5 nM.

For `COc1cc2nccc(Oc3ccc(NC(=O)NCCC4CCCCC4)cc3)c2cc1OC`, the IC50 in experiment [1] is < 30 nM; in experiment [2], 6 nM.

In the case of `COc1cc2nccc(Oc3ccc(NC(=O)NC4CCCCC4)cc3)c2cc1OC`, the IC50 in experiment [1] came to 22 nM; in experiment [2] it was 12 nM.

Take `COc1cc2nccc(Oc3ccc(NC(=S)NC4CCCCC4)cc3)c2cc1OC`: the IC50 in experiment [1] was 69 nM; in experiment [2] it was 40 nM.

On to `COc1cc2ncnc(Oc3ccc(NC(=S)NCC4CCCCC4)cc3)c2cc1OC`, for which the figures for the IC50 in experiment [1] and in experiment [2] were 153 nM and 37 nM, respectively.

Take `COc1cc2ncnc(Oc3ccc(NC(=O)NC4CCCCC4)cc3)c2cc1OC`: the IC50 in experiment [1] was 27 nM; in experiment [2], 7 nM.

`COc1cc2nccc(Oc3ccc(NC(=S)NC(=O)C4CCCCC4)cc3)c2cc1OC`: in experiment [2], the concentration for half-maximal inhibition (IC50) amounted to 15 nM. This counts as double-digit nanomolar.

`COc1cc2ncnc(Oc3ccc(NC(=O)NCCC4CCCCC4)cc3)c2cc1OC`: the 50% inhibitory concentration (IC50) was < 30 nM in experiment [1] and 9 nM in experiment [2].

Regarding `COc1cc2nccc(Oc3ccc(NC(=O)OCCC4CCCCC4)cc3)c2cc1OC`, the values for the IC50 in experiment [1] and in experiment [2] were 80 nM and 18 nM, respectively.

In experiment [2], `COc1cc2nccc(Oc3ccc(NC(=S)NC(=O)c4ccccc4Cl)cc3)c2cc1OC` returned an IC50 of 5 nM. This counts as single-digit nanomolar.

For the molecule `COc1cc2nccc(Oc3ccc(NC(=S)NC(=O)c4ccccc4)cc3)c2cc1OC`, it took 8 nM to reach half-maximal inhibition in experiment [2] (IC50).
